From ChEMBL document CHEMBL1255417, “Correlation between in vitro activity of posaconazole and in vivo efficacy against Rhizopus oryzae infection in mice” (Antimicrob Agents Chemother, 2010)
Values after ≈ are worked out from the molar mass of the structure shown. Active and inactive are the calls of the source. No cut-off for these calls is given here.

Columns and labels:
Rhizopus arrhizus [1] = experiment: Antifungal activity against drug-susceptible Rhizopus oryzae UTHSC 06-89 by broth microdilution method; format: functional
Rhizopus arrhizus [2] = experiment: Antifungal activity against drug-susceptible Rhizopus oryzae UTHSC 04-1613 by broth microdilution method; format: functional
Summary of the method: (§1)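 CLSI broth microdilution for filamentous fungi (M38-A2); MIC recorded in µg/ml against clinical isolates; breakpoints applied at 24 h.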

Rhizopus arrhizus [3] = experiment: Antifungal activity against drug-susceptible Rhizopus oryzae UTHSC 04-2459 by broth microdilution method; format: functional; summary of the method: as §1
Rhizopus arrhizus [4] = experiment: Antifungal activity against drug-susceptible Rhizopus oryzae UTHSC 06-1351 by broth microdilution method; format: functional
Summary of the method: (§2)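 Posaconazole MIC in ug/ml, determined by broth microdilution following the CLSI guidelines for moulds (M38-A2).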

Rhizopus arrhizus [5] = experiment: Antifungal activity against drug-susceptible Rhizopus oryzae UTHSC 412-546 by broth microdilution method; format: functional
Rhizopus arrhizus [6] = experiment: Antifungal activity against drug-susceptible Rhizopus oryzae UTHSC 06-4336 by broth microdilution method; format: functional; summary of the method: as §2
Rhizopus arrhizus [7] = experiment: Antifungal activity against drug-susceptible Rhizopus oryzae UTHSC 03-299 by broth microdilution method; format: functional; summary of the method: as §1
Rhizopus arrhizus [8] = experiment: Antifungal activity against drug-susceptible Rhizopus oryzae UTHSC 06-4133 at 5 ug by disk diffusion assay; format: functional; conditions: read-out: DIZ
Summary of the method: (§3)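 Neo-Sensitabs tablet diffusion on Mueller-Hinton agar, run per the mould guidelines. Tablets are 9 mm in diameter and carry 5 ug posaconazole. The read-out is the inhibition zone diameter in mm.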

Rhizopus arrhizus [9] = experiment: Antifungal activity against drug-susceptible Rhizopus oryzae UTHSC 04-443 at 5 ug by disk diffusion assay; format: functional; conditions: read-out: DIZ
Summary of the method: (§4)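 Neo-Sensitabs tablet diffusion on Mueller-Hinton agar, following guidelines for molds; 9 mm tablets containing 5 µg posaconazole; inhibition zone diameter measured in mm; zone breakpoints applied at 24 h.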

Rhizopus arrhizus [10] = experiment: Antifungal activity against drug-susceptible Rhizopus oryzae UTHSC 04-2159 at 5 ug by disk diffusion assay; format: functional; conditions: read-out: DIZ; summary of the method: as §4
Rhizopus arrhizus [11] = experiment: Antifungal activity against drug-susceptible Rhizopus oryzae UTHSC 05-1502 at 5 ug by disk diffusion assay; format: functional; conditions: read-out: DIZ; summary of the method: as §4
Rhizopus arrhizus [12] = experiment: Antifungal activity against drug-susceptible Rhizopus oryzae UTHSC 06-4035 at 5 ug by disk diffusion assay; format: functional; conditions: read-out: DIZ; summary of the method: as §3
Rhizopus arrhizus [13] = experiment: Antifungal activity against drug-susceptible Rhizopus oryzae UTHSC 03-547 at 5 ug by disk diffusion assay; format: functional; conditions: read-out: DIZ; summary of the method: as §4
Rhizopus arrhizus [14] = experiment: Antifungal activity against drug-susceptible Rhizopus oryzae UTHSC 06-434 at 5 ug by disk diffusion assay; format: functional; conditions: read-out: DIZ; summary of the method: as §3
Rhizopus arrhizus [15] = experiment: Antifungal activity against drug-susceptible Rhizopus oryzae UTHSC 06-4336 at 5 ug by disk diffusion assay; format: functional; conditions: read-out: DIZ; summary of the method: as §3
Rhizopus arrhizus [16] = experiment: Antifungal activity against drug-susceptible Rhizopus oryzae UTHSC 05-1679 at 5 ug by disk diffusion assay; format: functional; conditions: read-out: DIZ; summary of the method: as §4
Rhizopus arrhizus [17] = experiment: Antifungal activity against drug-intermediate Rhizopus oryzae UTHSC 03-285 at 5 ug by disk diffusion assay; format: functional; conditions: read-out: DIZ
Summary of the method: (§5)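 Neo-Sensitabs tablet diffusion on Mueller-Hinton agar, following the guidelines for molds. Tablets were 9 mm in diameter and held 5 µg of drug. The read-out was inhibition zone diameter in mm.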

Rhizopus arrhizus [18] = experiment: Antifungal activity against drug-intermediate Rhizopus oryzae UTHSC 05-114 at 5 ug by disk diffusion assay; format: functional; conditions: read-out: DIZ; summary of the method: as §5
Rhizopus arrhizus [19] = experiment: Antifungal activity against drug-susceptible Rhizopus oryzae UTHSC 04-278 after 24 to 48 hrs; format: functional
Summary of the method: (§6)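 Minimum fungicidal concentration: 20 µl from each microdilution well showing complete inhibition (optically clear) plated on potato dextrose agar, incubated 35°C for 24 to 48 h; MFC taken as lowest drug concentration giving no growth.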

Rhizopus arrhizus [20] = experiment: Antifungal activity against drug-susceptible Rhizopus oryzae UTHSC 04-1241 after 24 to 48 hrs; format: functional; summary of the method: as §6
Rhizopus arrhizus [21] = experiment: Antifungal activity against drug-susceptible Rhizopus oryzae UTHSC 06-89 after 24 to 48 hrs; format: functional
Rhizopus arrhizus [22] = experiment: Antifungal activity against drug-susceptible Rhizopus oryzae UTHSC 04-1613 after 24 to 48 hrs; format: functional; summary of the method: as §6
Rhizopus arrhizus [23] = experiment: Antifungal activity against drug-susceptible Rhizopus oryzae UTHSC 06-2374 after 24 to 48 hrs; format: functional
Summary of the method: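 Minimum fungicidal concentration taken from the broth microdilution plates. From each well with complete inhibition (optically clear), 20 ul is plated on potato dextrose agar. Plates are incubated at 35°C for 24 to 48 h. The MFC is the lowest drug concentration giving no growth.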

Rhizopus arrhizus [24] = experiment: Antifungal activity against drug-intermediate Rhizopus oryzae UTHSC 03-285 after 24 to 48 hrs; format: functional
Rhizopus arrhizus [25] = experiment: Antifungal activity against drug-intermediate Rhizopus oryzae UTHSC 05-3032 after 24 to 48 hrs; format: functional
Rhizopus arrhizus [26] = experiment: Antifungal activity against drug-intermediate Rhizopus oryzae UTHSC 04-3109 after 24 to 48 hrs; format: functional
Rhizopus arrhizus [27] = experiment: Antifungal activity against drug-intermediate Rhizopus oryzae UTHSC 05-114 after 24 to 48 hrs; format: functional
Rhizopus arrhizus [28] = experiment: Antifungal activity against drug-intermediate Rhizopus oryzae UTHSC 03-3165 after 24 to 48 hrs; format: functional
Rhizopus arrhizus [29] = experiment: Antifungal activity against drug-susceptible Rhizopus oryzae UTHSC 02-2882 infected in OF1 mouse assessed as increase in mouse survival at 20-30 mg/kg, po bid treated 24 hrs after fungal infection; format: functional, organism-based
Summary of the method: (§7)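 Survival model in male OF1 mice, 30 g. Mice were immunosuppressed 1 day before infection with cyclophosphamide 200 mg/kg i.p. plus 5-fluorouracil 150 mg/kg i.v., then infected i.v. via lateral tail vein with 2 × 10^4 CFU in 0.2 ml saline. Oral gavage at 10, 20 or 30 mg/kg BID began 24 h post-challenge for 7 days. Ceftazidime 5 mg/day s.c. was given days 1–7. Groups of 10 were checked daily for 20 days; untreated controls.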

Rhizopus arrhizus [30] = experiment: Antifungal activity against drug-intermediate Rhizopus oryzae UTHSC 04-3109 infected in OF1 mouse assessed as increase in mouse survival at 20-30 mg/kg, po bid treated 24 hrs after fungal infection; format: functional, organism-based; summary of the method: as §7
Rhizopus arrhizus [31] = experiment: Antifungal activity against drug-susceptible Rhizopus oryzae UTHSC 03-511 infected in OF1 mouse assessed as reduction in kidney fungal load at 10-30 mg/kg, po bid; format: functional, organism-based
Summary of the method: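 Immunosuppressed male OF1 mice (cyclophosphamide 200 mg/kg i.p. plus 5-fluorouracil 150 mg/kg i.v., day −1) infected i.v. with 2 × 10^4 CFU; oral gavage twice daily from 24 h post-challenge; 10 mice/group killed day 4; kidneys homogenized in 2 ml saline, 10-fold dilutions plated on potato dextrose agar, 24 h at 35°C for CFU.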

Rhizopus arrhizus [32] = experiment: Antifungal activity against drug-intermediate Rhizopus oryzae UTHSC 04-3109 infected in OF1 mouse assessed as reduction in kidney fungal load at 10-30 mg/kg, po bid treated 24 hrs after fungal infection; format: functional, organism-based
Summary of the method: (§8)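 Tissue burden in immunosuppressed male OF1 mice, using cyclophosphamide 200 mg/kg i.p. plus 5-fluorouracil 150 mg/kg i.v. on day −1. Mice received 2 × 10^4 CFU i.v. by tail vein, then oral gavage at 10, 20 or 30 mg/kg BID from 24 h post-challenge, with ceftazidime cover; untreated controls. Groups of 10 were killed on day 4. Kidneys and brains were homogenized in 2 ml saline, serially diluted 10-fold, plated on PDA and counted after 24 h at 35°C.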

Rhizopus arrhizus [33] = experiment: Antifungal activity against drug-intermediate Rhizopus oryzae UTHSC 04-3109 infected in OF1 mouse assessed as reduction in brain fungal load at 10-30 mg/kg, po bid treated 24 hrs after fungal infection; format: functional, organism-based; summary of the method: as §8

In the case of CC[C@@H]([C@H](C)O)n1ncn(-c2ccc(N3CCN(c4ccc(OC[C@@H]5CO[C@@](Cn6cncn6)(c6ccc(F)cc6F)C5)cc4)CC3)cc2)c1=O [POSACONAZOLE], the MIC (Rhizopus arrhizus [1]) is reported as 0.25 µg/mL (≈ 0.357 µM), the MIC (Rhizopus arrhizus [2]) is reported as 0.5 µg/mL (≈ 0.713 µM) and the MIC (Rhizopus arrhizus [3]) is reported as 1 µg/mL (≈ 1.43 µM). The MIC (Rhizopus arrhizus [4]) was 0.25 µg/mL (≈ 0.357 µM), the MIC (Rhizopus arrhizus [5]) was 1 µg/mL (≈ 1.43 µM) and the MIC (Rhizopus arrhizus [6]) was 0.5 µg/mL (≈ 0.713 µM). It also gave an MIC (Rhizopus arrhizus [7]) of 1 µg/mL (≈ 1.43 µM), a zone of inhibition at 5 µg/disc (Rhizopus arrhizus [8]) of 23 mm and a zone of inhibition at 5 µg/disc (Rhizopus arrhizus [9]) of 22 mm. The zone of inhibition at 5 µg/disc (Rhizopus arrhizus [10]) was 20 mm, the zone of inhibition at 5 µg/disc (Rhizopus arrhizus [11]) was 21 mm and the zone of inhibition at 5 µg/disc (Rhizopus arrhizus [12]) was 17 mm. For the same molecule, the zone of inhibition at 5 µg/disc (Rhizopus arrhizus [13]) was 25 mm, the zone of inhibition at 5 µg/disc (Rhizopus arrhizus [14]) was 15 mm and the zone of inhibition at 5 µg/disc (Rhizopus arrhizus [15]) was 20 mm. The zone of inhibition at 5 µg/disc (Rhizopus arrhizus [16]) was 18 mm, the zone of inhibition at 5 µg/disc (Rhizopus arrhizus [17]) was 15 mm and the zone of inhibition at 5 µg/disc (Rhizopus arrhizus [18]) was 15 mm. The MFC (Rhizopus arrhizus [19]) was > 16 µg/mL, the MFC (Rhizopus arrhizus [20]) was 0.5 µg/mL (≈ 0.713 µM) and the MFC (Rhizopus arrhizus [21]) was 1 µg/mL (≈ 1.43 µM). The MFC (Rhizopus arrhizus [22]) was 0.5 µg/mL (≈ 0.713 µM), the MFC (Rhizopus arrhizus [23]) was 1 µg/mL (≈ 1.43 µM) and the MFC (Rhizopus arrhizus [24]) was > 16 µg/mL. The MFC (Rhizopus arrhizus [25]) was > 16 µg/mL, the MFC (Rhizopus arrhizus [26]) was > 16 µg/mL and the MFC (Rhizopus arrhizus [27]) was 16 µg/mL (≈ 22.8 µM). For the same molecule, the MFC (Rhizopus arrhizus [28]) was 16 µg/mL (≈ 22.8 µM), the Activity (Rhizopus arrhizus [29]) was “Active” and the Activity (Rhizopus arrhizus [30]) was “Active”. The Activity (Rhizopus arrhizus [31]) was “Active”, the Activity (Rhizopus arrhizus [32]) was “Active” and the Activity (Rhizopus arrhizus [33]) was “inactive”.
